Only some compounds are listed: those with a hit (about 12% of all), similar ones and a draw of the others.
WT yeast gro inh = growth inhibition of WT yeast, mitochondrial fusion screen. 190,000 tested, 2.1% active. AID 1362. mitochondrial fusion phenotypic screen, WT strain. inhibition, % at 10 µM; in the data active = inhibition above about 58%; tested in S. cerevisiae
L major viab = Leishmania major promastigote growth inhibition; inhibition, % at 10 µM; 200,000 tested, 9% active; AID 1063; Leishmania major promastigotes, resazurin fluorescence viability; in the data active = inhibition above about 50%;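 note: promastigotes grown with compound for 44 hours at 28 °C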
Cl transport mod = modulates chloride dependent transport by human KCC2; Q9H2X9; KCC2 cells, thallium flux FluoZin-2 fluorescence; 190,000 tested, 2.2% active; B-score of Tl+ flux slope (higher = more flux/activation; lower = inhibition) at 10 µM; AID 1456;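 active = thallium flux slope and its plate-corrected score both differing from the plate sample mean at a set confidence after two filtering rounds, in either direction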;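 note: slope of fluorescence scaled to starting intensity during 10 to 20 s after thallium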
ROMK mod = modulators of human ROMK potassium channel; P48048; Tet-inducible ROMK, thallium flux fluorescence; actives lie on both sides; B-score at 10 µM; AID 1918; 130,000 tested, 2% active;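 active = signal ratio slope over the read window, or its plate-corrected B-score, at least 3 SD from the plate mean, either direction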;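 note: B-score of the F/F0 ratio slope over 7 to 12 s after thallium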
Diaphorase act = diaphorase activation or chemical reduction counter-screen; 190,000 tested, 0.005% active; activation factor at 20 µM; AID 1229; Diaphorase/resazurin coupled assay, resorufin fluorescence, 16 min; active compounds read high; 1 = vehicle wells, 0 = NADH-free wells;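 active = diaphorase activity raised at least twofold by the compound at 20 µM; inactive = activation factor below 2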
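Test system: Clostridium kluyveri diaphorase, purified enzyme. Buffer or medium: 50 mM HEPES pH 7.4 buffer plus MgCl2 and Tween 20. Also added: 0.114 mM NADH and 0.1 mM resazurin, final amounts. Dosing: compound 20 µM once, DMSO 1%. Schedule: 16 min enzyme reaction, ambient temperature. Detection: fluorescence of resorufin, 544 nm excitation, 590 nm emission.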
Diaphorase inh = counter-screen for diaphorase-based assays: diaphorase inhibitors and chemical oxidizers. diaphorase resazurin-to-resorufin fluorescence, NADH, 16 min; bacterial (C. kluyveri) enzyme, not human. inhibition, % at 20 µM. 190,000 tested, 0.69% active;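 active = primary screen inhibition at 20 µM above a set limit, cut at about 50% in these data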;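 note: plate controls were DMSO with full reaction for no effect and wells lacking NADH for full effect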
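controls = No-NADH positive control and DMSO neutral control | system = Clostridium kluyveri diaphorase enzyme | timing = reaction incubation of 16 min at room temperature | signal = resorufin fluorescence 544/590 nm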
An asterisk follows results filed as active; x = no result given.

SMILES	WT yeast gro inh	L major viab	Cl transport mod	ROMK mod	Diaphorase act	Diaphorase inh
C/C(=N\OC(=O)c1ccccc1F)c1nccs1	8	-4	x	x	1	3
Cc1cc(NC(=O)c2ccccc2F)ncc1NC(=O)c1cccs1	-5	-5	0.9	-0.41	0.9	7
CCOC(=O)C(=Cc1ccc(F)cc1)C(=O)OCC	10	7	0.84	x	1	2
O=c1oc(-c2ccccc2Cl)nc2ccsc12	-26	3	x	-1.4	0.9	8
CC(Sc1n[nH]c(N)n1)C(=O)Nc1ccc(Cl)cn1 (centres undefined)	3	-2	-0.27	0.55	1.1	-7
CCOc1cc(-c2cc(-c3ccc(C)cc3)nc(N)c2C#N)ccc1O	-11	1	x	0.33	1	0
Cc1cccc(NCc2nc3ccccc3n2C)c1	11	-1	-2.6	-0.89	1	-3
O=C1OCCN1/N=C/c1ccc([N+](=O)[O-])o1	-12	93*	-0.73	x	1.1	-6
CN(CC(=O)Nc1ccc(S(=O)(=O)N2CCCC2)cc1)Cc1c(F)cccc1Cl	8	100*	-0.81	-0.073	0.9	9
CN1C(=O)S/C(=C\c2ccc(-n3cncn3)cc2)C1=O	-2	7	x	0.19	0.8	16
CC(C)(C)N/N=C1\CC(c2ccccc2)Oc2ccccc21 (centres undefined)	62*	5	1.4	0.03	0.9	14
COCCNC(=O)CSc1nnc(CCCN2C(=O)c3cccc4cccc(c34)C2=O)n1-c1ccccc1	-1	-6	-0.99	x	0.6	41
COc1ccc(N(CC(=O)Nc2cccc(N(C)S(C)(=O)=O)c2)S(=O)(=O)c2ccc(C)cc2)cc1	5	67*	-1.4	-1	0.8	20
CCc1nnc(NC(=O)C2CCCCN2S(=O)(=O)c2ccccc2)s1 (centres undefined)	-5	7	-0.032	-0.18	0.9	11
O=C(O)CC1(CC(=O)NCc2csc(-c3cccs3)n2)CCCCC1	x	x	-0.35	0.036	x	x
CCCCCNCc1ccc(Br)cc1	4	87*	2	-0.66	0.7	25
COc1ccc(C(=O)NCCOc2cccc(OC)c2)cc1	-6	4	-0.39	0.23	0.3	68*
CC1=C/C(=N\NC(=S)NCCc2ccccc2)CC(C)(C)C1	70*	9	0.93	-2.4	0.8	16
COc1ccc([N+](=O)[O-])cc1N(CC(=O)N1CCOCC1)S(C)(=O)=O	6	-14	-0.52	-2.2	1	3
C=CCN(c1ccccc1Cl)S(=O)(=O)c1cccc(C(=O)OCC(=O)N(C)C2CCS(=O)(=O)C2)c1 (centres undefined)	5	-2	-1.2	0.7	1	2
CN1CC(=O)N(CC(=O)Nc2cccc(S(=O)(=O)N3CCOCC3)c2)C1=O	5	-2	0.49	0.033	1.1	-13
Cc1cc(C)nc(Nc2ncc(O)n2-c2ccccc2)n1	64*	-2	0.079	x	0.9	7
O=C(NCc1ccc(F)cc1)c1ccc(S(=O)(=O)Nc2cccc(C(F)(F)F)c2)cc1	5	66*	-0.79	-1.7	0.8	16
Cc1c(-c2ccccn2)c(=O)[nH]n1-c1ccc(F)cc1	2	4	1.7	-0.11	1	-4
N#CSCC(=O)c1cccc2ccccc12	26	26	12*	x	0.9	7
SMILES	WT yeast gro inh	L major viab	Cl transport mod	ROMK mod	Diaphorase act	Diaphorase inh
COc1cccc(NC(=O)CN2C(=O)NC(C)(CC(C)C)C2=O)c1 (centres undefined)	-14	-3	x	0.23	0.9	6
CCOc1cc(CNc2ccccc2)cc(Br)c1OCc1ccccc1F	41	3	0.049	0.8	0.8	16
O=C1CN(C(=O)COc2ccc(Br)cc2Br)c2ccccc2N1	7	17	0.075	-0.39	0.8	21
C=CCNS(=O)(=O)c1cccc(C(C)=O)c1	-7	54*	0.2	-0.045	1	1
Cc1nc2c(c3c1[nH]c1ccccc13)C(=O)CC(C)(C)C2	7	64*	-0.35	x	0.7	29
CCOc1ccc(NC(=O)Nc2ccc3nsnc3c2)cc1	12	5	-0.57	-0.54	0.8	18
O=C(Nc1cccnc1Cl)c1ccc(Cl)c([N+](=O)[O-])c1	6	-5	0.43	0.26	1	-4
CN(C)CCCOc1ccc(C(C)(C)c2ccccc2)cc1	37	100*	x	-1.6	1	1
O=C(c1cc(-c2ccco2)on1)N1CCN(c2ccccc2)CC1	18	-6	-0.76	x	0.8	24
COc1cccc(OC)c1C(=O)NC(=S)Nc1cc(-c2nc3ccccc3[nH]2)ccc1Cl	23	81*	-2.4	-2.1	1	3
COc1ccc(CCNC(=O)c2cc(-c3ccco3)on2)cc1OC	19	4	-0.086	0.32	1	2
CCOC(=O)C1CCN(C(=O)CN(Cc2ccccc2)S(C)(=O)=O)CC1	-10	-2	-0.76	x	0.9	10
COc1ccc(C2C(C#N)=C(N)OC3=C2C(=O)CCC3)cc1Cn1nc(C)c([N+](=O)[O-])c1C (centres undefined)	-2	93*	1.8	x	0.8	17
CCN1CCN(c2cc(C)c3cc(NC(=S)NCCCN4CCc5ccccc5C4)ccc3n2)CC1	-7	100*	-0.5	-0.27	1.2	-19
C=CCN(c1ccccc1)S(=O)(=O)c1ccc(Cl)c(C(=O)OCC(=O)c2[nH]c(C)c(C(C)=O)c2C)c1	7	76*	0.05	x	0.8	17
Cc1cc(C)n2nc(CCCCc3nc4nc(C)cc(C)n4n3)nc2n1	-16	-3	-0.25	0.46	x	x
COc1cccc(N=Nc2c(N)[nH]n3c(=O)c4c(nc23)CCCC4)c1	-10	74*	-0.03	x	0.8	18
CCCC[C@@H]1CNC(=S)N1CCC12CC3CC(CC(C3)C1)C2	65*	9	0.46	x	0.9	14
O=[N+]([O-])c1ccccc1/C=C/C=N/Nc1ccc(S(=O)(=O)Nc2ccc(Cl)cc2)cc1[N+](=O)[O-]	3	67*	1.1	0.11	0.9	9
CN=c1scc(C)n1/N=C/c1ccc(O)c(O)c1O	-12	-4	-1.2	-0.12	0.2	76*
C=CCCCCCCCCc1nc(=S)[nH][nH]1	75*	53*	64*	1.6	0.8	18
COc1ccccc1NC(=S)NCCSc1ccc(Cl)cc1	78*	8	-1.3	x	0.7	26
Cc1cccc(-c2nnc(SCC3CNC(=O)O3)n2-c2ccc(Cl)cc2)c1 (centres undefined)	5	96*	0.071	x	0.9	8
O=C1c2ccccc2C(=O)N1CCCCN(C(=O)c1cc([N+](=O)[O-])cc([N+](=O)[O-])c1)c1ccc(Cl)cc1	24	99*	0.084	-1.2	0.8	25
